Experimental data taken from ChEMBL document CHEMBL3399938, “Chemopreventive flavonoids from Millettia pulchra Kurz var-laxior (Dunn) Z.Wei (Yulangsan) function as Michael reaction acceptors” (Bioorg Med Chem Lett, 2015).

What was measured:
[1] = Cytotoxicity against mouse Hepa-1c1c7 cells assessed as cell viability at 20 uM […]; format: functional; conditions: read-out: Activity
How it was run: (§1)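 Hepa 1c1c7 cells were seeded at 1 × 10^4 cells/mL in α-MEM with 10% FBS and 0.1% penicillin–streptomycin, then grown 24 h at 37 °C in 5% CO2. Medium was replaced with fresh medium containing sample for another 24 h. Cells were then stained with 0.2% crystal violet in 2% ethanol for 10 min, washed and dried. Bound dye was dissolved in 0.5% SDS in 50% ethanol and read at 595 nm.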

[2] = target: NAD(P)H dehydrogenase [quinone] 1 (Mus musculus) (UniProt Q64669); experiment: Induction of NQO1 activity in mouse Hepa-1c1c7 cells assessed as induction ratio at 20 uM after 48 hr by NADPH-dependent MTT assay relative to control; format: cell-based
Chain of NAD(P)H dehydrogenase [quinone] 1 (Mus musculus) (Q64669 whole entry): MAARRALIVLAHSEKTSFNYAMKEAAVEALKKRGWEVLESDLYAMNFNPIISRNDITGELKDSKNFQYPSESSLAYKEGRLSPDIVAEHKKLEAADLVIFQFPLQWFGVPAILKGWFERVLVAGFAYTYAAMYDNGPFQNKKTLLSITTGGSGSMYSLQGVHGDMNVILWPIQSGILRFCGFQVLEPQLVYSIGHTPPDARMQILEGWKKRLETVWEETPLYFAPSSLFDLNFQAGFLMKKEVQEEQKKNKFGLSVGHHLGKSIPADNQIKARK
How it was run: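 Hepa 1c1c7 cells were seeded at 1 × 10^4 cells/mL in α-MEM with 10% FBS, grown 24 h (5% CO2, 37 °C), then exposed to sample for 24 h. Lysis used 0.8% digitonin in 2 mM EDTA (pH 7.8) for 10 min at 37 °C. A menadione/NADP/glucose-6-phosphate dehydrogenase mix with 0.72 mM MTT was added, then read at 590 nm after 3 min shaking. IR = NQO1 activity of sample-treated over DMSO-treated cells; mean ± SE of three independent experiments.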

[3] = Cytotoxicity against mouse Hepa-1c1c7 cells assessed as cell viability at 10 uM […]; format: functional; conditions: read-out: Activity; how it was run: as §1
[4] = target: NAD(P)H dehydrogenase [quinone] 1 (Mus musculus) (UniProt Q64669); experiment: Induction of NQO1 activity in mouse Hepa-1c1c7 cells assessed as induction ratio at 10 uM […] by NADPH-dependent MTT assay relative to control; format: cell-based
[5] = Retention time of the compound by UPLC analysis; format: physicochemical; conditions: in the assay text read “preparative reverse-phase HPLC” for “UPLC”

| Ratio [2] | Ratio [4] | Retention_time [5] [min] | SMILES | viability at 20 µM [1] [%] | viability at 10 µM [3] [%] |
| --- | --- | --- | --- | --- | --- |
| 1.9 | – | – | COc1c(C(=O)/C=C(\O)c2ccccc2)ccc2c1C=CC(C)(C)O2 | 77 | – |
| 1.69 | – | – | COc1c(C(=O)/C=C(\O)c2ccccc2)ccc2occc12 [PONGAMOL] | 78 | – |
| – | 2.17 | – | O=c1cc(-c2ccc(Br)cc2)oc2ccccc12 | – | 109 |
| 2.14 | – | 131 | COc1cc2c(c(O)c1C(=O)/C=C/c1ccccc1)C=CC(C)(C)O2 | 83 | – |
| 2.01 | – | – | COc1c(C(=O)/C=C/c2ccccc2)ccc2occc12 | 81 | – |
| 1.67 | – | – | O=c1c2c(oc3c1ccc1occc13)-c1ccccc1OC2 | 97 | – |
| 1.54 | – | – | CC1(C)C=Cc2c(ccc3c2OC(c2ccccc2)CC3=O)O1 (centres undefined) | 114 | – |
| 2.14 | – | – | CC1(C)C=Cc2c(c(O)cc3c(=O)cc(-c4ccccc4)oc23)O1 | 71 | – |
| 1.75 | – | 58 | O=C(/C=C/c1ccccc1)c1ccc2occc2c1O | 90 | – |
| 2.07 | – | – | COc1c(C(=O)C[C@@H](OC)c2ccccc2)ccc2occc12 | 92 | – |
| 1.4 | – | – | COc1cc2c(=O)cc(-c3ccccc3)oc2c2c1OC(C)(C)C=C2 | 106 | – |
| 1.7 | – | – | CC1(C)C=Cc2c(ccc(C(=O)/C=C/c3ccccc3)c2O)O1 [LONCHOCARPIN] | 84 | – |
| 1.6 | – | – | CC1(C)C=Cc2c(ccc3c(=O)cc(-c4ccccc4)oc23)O1 | 99 | – |
| 1.57 | – | – | COc1c(-c2ccccc2)oc2c(ccc3occc32)c1=O [KARANJIN] | 100 | – |
| 2.02 | – | – | COc1cc2c(c3oc(-c4ccccc4)cc(=O)c13)C=CC(C)(C)O2 [CANDIDIN] | 79 | – |

| SMILES | Ratio [2] | Ratio [4] | Retention_time [5] [min] | viability at 20 µM [1] [%] | viability at 10 µM [3] [%] |
| --- | --- | --- | --- | --- | --- |
| O=c1cc(-c2ccccc2)oc2c1ccc1occc12 [LANCEOLATIN B] | 1.64 | – | – | 100 | – |
